Experimental data: PMC11677264 (Biochemistry, 2023)

Assays:
[1] = target: T1, AmgK (N-acetylmuramic acid/N-acetylglucosamine kinase) (Pseudomonas aeruginosa, UniProt Q9I5U1); assay: 2D-ITC, fit to ordered-sequential rate equation; format: biochemical
How it was run: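 AmgK in the calorimeter cell (650 nM with NAM, 300 nM with NAG) with ATP at 13.5 mM. Eighteen 1 μL injections of NAM or NAG (160 mM syringe stock), ~800 μM sugar at the start of each, spaced ≥1200 s. Run ~8–10 h with stirring, in duplicate. Thermograms converted to rate versus [ATP] versus [sugar] data sets and fitted to the ordered-sequential equation.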

[2] = target: T1, AmgK (N-acetylmuramic acid/N-acetylglucosamine kinase); assay: pyruvate kinase/lactate dehydrogenase-coupled ATP-recycling assay, NADH at […] nm; format: biochemical
[3] = system: Nc1ncnc2c1ncn2[C@@H]1O[C@H](COP(=O)(O)OP(=O)(O)OP(=O)(O)O)[C@@H](O)[C@H]1O; assay: purified protein; settings: saturating NAG 4 mM

T1 sequence (Q9I5U1 whole entry): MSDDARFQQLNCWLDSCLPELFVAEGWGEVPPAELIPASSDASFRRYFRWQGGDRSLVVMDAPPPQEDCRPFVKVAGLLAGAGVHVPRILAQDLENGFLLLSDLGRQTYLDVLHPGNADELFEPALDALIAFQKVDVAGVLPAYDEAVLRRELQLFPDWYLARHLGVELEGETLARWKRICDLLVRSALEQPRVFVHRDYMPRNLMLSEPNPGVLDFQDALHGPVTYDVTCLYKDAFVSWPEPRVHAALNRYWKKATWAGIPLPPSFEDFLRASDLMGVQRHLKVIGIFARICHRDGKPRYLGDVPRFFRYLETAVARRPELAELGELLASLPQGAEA

With `Nc1ncnc2c1ncn2[C@@H]1O[C@H](COP(=O)(O)OP(=O)(O)O)[C@@H](O)[C@H]1O` [ADP] the Ki [1] was 694 ± 128 µM.

`Nc1ncnc2c1ncn2[C@@H]1O[C@H](COP(=O)(O)OP(=O)(O)NP(=O)(O)O)[C@@H](O)[C@H]1O` [AMP-PNP] was tested, and the Ki [2] was 471 ± 169 µM.

With “AmgK (N-acetylmuramic acid/N-acetylglucosamine kinase) (Pseudomonas aeruginosa PAO1)” the Km [3] was 70 ± 12 µM.
